According to ChEMBL document CHEMBL1147890, “Synthesis of the new pseudo-symmetrical tamoxifen derivatives and their anti-tumor activity” (Bioorg Med Chem Lett, 2007):
The source made the active and inactive calls. The rule behind the calls is not given here.

Experiments:
HL-60 [1] = assay: Antitumor activity against HL60 cells after 6 hrs by MTT assay; format: functional, cell-based; settings: Homo sapiens, HL-60, 6 h
Procedure, shortened: (§1)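 HL-60 human acute promyelocytic leukemia cells exposed for 0–6 h at final 2.5, 5, 7.5 and 10 µM. Viability read by MTT (mitochondrial succinic dehydrogenase reduces dye to formazan). Growth rate expressed against formazan absorbance at 0 h set to 1.0. SD, n = 5. IC50 taken as median growth-inhibitory concentration at 3 h or 6 h.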

HL-60 [2] = assay: Antitumor activity against HL60 cells at 7.5 uM after 6 hrs by MTT assay; format: functional, Homo sapiens; procedure, shortened: as §1
HL-60 [3] = assay: Induction of apoptosis in HL60 cells assessed as DNA fragmentation at 9 uM by agarose gel electrophoresis; format: functional, cell-based; settings: Homo sapiens
Procedure, shortened: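 Apoptosis versus necrosis judged by oligonucleosomal DNA cleavage on agarose gel electrophoresis. HL-60 cells treated 6 h at 9 µM final. Controls were medium only, tamoxifen, ethanol and actinomycin D.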

HL-60 [4] = assay: Antitumor activity against HL60 cells at 10 uM after 6 hrs by MTT assay; format: functional, Homo sapiens; procedure, shortened: as §1
HL-60 [5] = assay: Antitumor activity against HL60 cells at 5 uM after 6 hrs by MTT assay; format: functional, Homo sapiens; procedure, shortened: as §1
HL-60 [6] = assay: Antitumor activity against HL60 cells after 3 hrs by MTT assay; format: functional, cell-based; settings: Homo sapiens, HL-60, 3 h; procedure, shortened: as §1
HL-60 [7] = assay: Antitumor activity against HL60 cells at 5 ug/ml after 4 hrs by MTT assay; format: functional, Homo sapiens
Procedure, shortened: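 HL-60 cells given 5 µg/mL. Viability measured by MTT formazan absorbance after 4 h and expressed relative to the 0 h reading.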

| IC50 (HL-60 [1]) | IC50 (HL-60 [6]) | SMILES | Activity (HL-60 [2]) | Activity (HL-60 [3]) | Activity (HL-60 [4]) | Activity (HL-60 [5]) | Activity (HL-60 [7]) |
| --- | --- | --- | --- | --- | --- | --- | --- |
| 5 µM | – | CCC(=C(c1ccc(OCCN2CCCCC2)cc1)c1ccc(OCCN2CCCCC2)cc1)c1ccccc1 | >80% | Active | >80% | – | – |
| 3 µM | 4 µM | CCC(=C(c1ccc(OCCN2CCCC2)cc1)c1ccc(OCCN2CCCC2)cc1)c1ccccc1 | >90% | Active | >90% | >90% | >90% |
